Screening results as filed in PubChem BioAssay.
Cardio protect = myocardial damage modulation in H9c2 cells. H9c2 cardiomyocytes, H2O2 injury protection, ATPLite, 2 h. AID 588492. protection from H2O2 cell death, % at 20 µM. 360,000 compounds, 0.63% hits;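 active = compounds giving at least 50% protection of heart cells from peroxide-induced death in the single-dose screen, raw or plate-pattern-corrected value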;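 also: 0% = DMSO wells with peroxide and 100% = DMSO wells without peroxide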
DAGLB inh = diacylglycerol lipase beta (human) inhibition; Q8NCG7; HEK293T DAGLB membrane lysate, EnzChek fluorogenic substrate; 340,000 compounds, 0.059% hits; inhibition, % at 5.17 µM; in the data active = inhibition above about 34%;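 also: 0% = enzyme with vehicle and 100% = wells lacking enzyme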
Target sequence (Q8NCG7 whole entry, looked up): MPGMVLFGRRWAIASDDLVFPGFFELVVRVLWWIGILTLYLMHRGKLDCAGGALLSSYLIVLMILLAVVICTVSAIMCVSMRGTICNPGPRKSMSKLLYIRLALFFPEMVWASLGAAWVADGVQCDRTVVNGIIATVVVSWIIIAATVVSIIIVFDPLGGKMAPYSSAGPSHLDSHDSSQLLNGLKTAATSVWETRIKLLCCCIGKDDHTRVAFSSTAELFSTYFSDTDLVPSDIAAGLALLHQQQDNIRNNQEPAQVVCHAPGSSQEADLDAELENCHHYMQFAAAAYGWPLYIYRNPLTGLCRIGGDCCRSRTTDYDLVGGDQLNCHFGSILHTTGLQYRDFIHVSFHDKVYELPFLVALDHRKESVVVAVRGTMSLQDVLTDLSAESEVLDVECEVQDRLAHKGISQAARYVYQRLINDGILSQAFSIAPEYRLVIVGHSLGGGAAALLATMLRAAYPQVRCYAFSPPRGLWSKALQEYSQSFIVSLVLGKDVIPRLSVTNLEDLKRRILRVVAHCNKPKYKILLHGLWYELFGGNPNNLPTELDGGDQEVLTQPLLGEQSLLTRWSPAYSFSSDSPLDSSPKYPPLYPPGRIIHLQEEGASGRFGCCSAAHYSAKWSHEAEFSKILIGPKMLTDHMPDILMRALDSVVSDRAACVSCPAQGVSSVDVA
DDE Tn7 FP inh = disrupts Tn7 cyclic peptide binding to fibrin D-Dimer-E complex. 370,000 compounds, 0.13% hits. inhibition, % at 8.3 µM. FP displacement of FITC-Tn7 peptide from fibrin DD(E); 0% = median of compound wells per plate. AID 720508;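 active = inhibition above the mean of compounds falling within the control limits plus 3 SD of them, cut at about 14% in these data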;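 also: 0% = plate median of compound wells and 100% = 10 µM Aha-Tn7 peptide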
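System: human fibrin DD(E); quantity: Fibrin-DD(E) at 2 µM final; also added: fluorescent Tn7 probe at 0.1 µM; compound dosing: single nominal test concentration of 8.3 µM per compound; schedule: 10 min preincubation, 3 h with tracer, room temperature; detection: fluorescence polarization of the labelled Tn7 tracer; repeats: one replicate per compound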
MT1-MMP act inh = MT1-MMP (human) activation inhibition | 360,000 compounds, 0.061% hits | P50281 | GFP/RFP ratio change, % at 20 µM | HT1080 RFP-PRO-GFP cells, GFP/RFP ratio fluorescence, overnight; percent of plate control window, DMSO zero;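 active = GFP/RFP ratio change of at least 30% with cell ATP level not reduced by more than half and red fluorescence within 50% of control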
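Assay system: HT1080 cells carrying an RFP-PRO-GFP reporter | Dosing: Single dose of 20 µM compound, 1% DMSO final | Incubation: Cells overnight before dosing, compound overnight, 37 °C, 5% CO2 | Evaluation: GFP/RFP fluorescence ratio | Control set: DMSO and RFP-L50D-GFP cell wells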
TAG inh = inhibitors of triacylglycerol accumulation | H9c2 cells, Nile Red lipid (TAG) fluorescence; cells loaded with 200 µM oleic acid | inhibition, % at 12.5 µM | 230,000 compounds, 0.66% hits;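 active = pattern-corrected inhibition of lipid staining of at least 50% with the nuclear-stain viability signal not falling by more than 50%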;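 also: 0% = DMSO wells and 100% = triacsin C control wells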
Tn6 DDE FP = disrupts Tn6 cyclic peptide binding to fibrin D-Dimer-E complex | P02675 | Fibrin DD(E) TRITC-Tn6 fluorescence polarization displacement | inhibition, % at 8.3 µM | 370,000 compounds, 0.21% hits;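 active = inhibition above a per-campaign cutoff: mean of compounds within control limits plus 3 SD, cut at about 15% in these data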;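 also: 0% = median of all compound wells on the plate and 100% = blocking peptide control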
MT1-MMP conf = MT1-MMP (human) activation inhibition, single-concentration validation; HT1080 RFP-PRO-GFP cells, GFP and RFP fluorescence ratio, overnight; AID 652235; 200 compounds, 10% hits; inhibition, % at 20 µM; shares compounds with MT1-MMP act inh;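 active = inhibition of at least 50% in the primary cell screen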
The depositor's hits bear a star; . = not tested or not shown. Sampled rows, rich in hits. Any-hit rate of the full collection: about 1.4%.

SMILES | Cardio protect | DAGLB inh | DDE Tn7 FP inh | MT1-MMP act inh | TAG inh | Tn6 DDE FP | MT1-MMP conf
C/C(=N\Nc1nc2ccccc2[nH]1)c1ccc([N+](=O)[O-])cc1 | -15 | 12 | 0 | 51* | 11 | 0 | 21
C=C1N(C)c2cc([N+](=O)[O-])c(N)cc2C1(C)C | -2 | 13 | 2 | 36* | 2 | -1 | 13
O=S(=O)(O)c1cc(O)c(N=Nc2ccc(O)cc2O)c2ccccc12 | -10 | 32 | 0 | 64* | 11 | 5 | 50*
C[C@@H]1CN([C@@H](C)CO)C(=O)CCCn2cc(nn2)CO[C@H]1CN(C)C(=O)C1CC1 | . | . | 1 | . | . | -4 | .
Cc1c(C(=O)O)c(O)cc2c1C(=O)c1c(O)c([C@@H]3O[C@H](CO)[C@@H](O)[C@H](O)[C@H]3O)c(O)c(O)c1C2=O | 1 | 2 | 7 | 50* | 10 | 18* | 41
Cc1ccccc1N1CC(=O)N(c2ccccc2C)CC1=O | 11 | 0 | -5 | 36* | 8 | 3 | 13
O=C(c1cc(-c2ccc(Cl)cc2)nc2ccccc12)N1CCN(c2ncccn2)CC1 | . | . | 4 | . | . | 10 | .
CN1C(=O)C[C@@](C#N)(C(=O)Nc2nc3ccc(F)cc3s2)[C@H]1c1ccccc1 | . | . | -1 | . | . | -5 | .
Cc1cc2cc(CNC(=S)NCc3ccccc3)ccc2n1C | 1 | 9 | -4 | 46* | 5 | 3 | 8
CCOc1cc(/C=C2\C(=O)N(c3nc(-c4ccc(Br)cc4)cs3)N=C2c2ccccc2)ccc1O | -29 | 33 | . | 63* | -13 | . | 7
Cc1cc2ccccc2n1CCNC(=O)COc1ccccc1 | 19 | 4 | -6 | 40* | -5 | 13 | 4
C[C@@H]1CCN(C2CC2)S(=O)(=O)c2c(cccc2N2CCC[C@H]2C)O1 | . | . | 1 | . | . | -3 | .
COc1cccc2[nH]c3c(N4CCCCC4)ncnc3c12 | -3 | 2 | 0 | 32* | . | -2 | 6
Cc1cc(C(=O)N/N=C/c2cccc([N+](=O)[O-])c2)c2ccccc2n1 | 49 | -4 | 2 | 1 | . | -3 | .
C[C@@]12C(=O)Nc3ccc(Cl)cc3C(=O)N1[C@H]1c3cc(Br)ccc3OC[C@@H]1[C@@H]2c1ccccc1 | -2 | -4 | -1 | -21 | 37 | -11 | .
COC(=O)C1=C(C)N(Cc2ccccc2C(F)(F)F)C(=NCc2ccc(C(F)(F)F)cc2)NC1c1ccc(Cl)cc1 (centres undefined) | . | . | 2 | . | . | -4 | .
CC(C)(C)[C@H](NC(=O)c1cc(Cl)cc(Cl)c1)C(=O)N1CCC[C@H]1C(=O)N[C@H](C#N)CC(=O)O | . | . | 7 | . | . | 10 | .
CN(CCCC(=O)O)c1ccc(N=Nc2ccc([N+](=O)[O-])cc2)cc1 | -9 | 25 | -6 | 53* | -6 | -5 | 49
CCCCC(=O)NCc1ccc2c(c1)cc(C)n2C | 8 | -2 | 0 | 47* | . | 12 | 10
COc1ccc(-c2ccc3[nH]c4c(c3c2)CCN2C(=O)[C@@H]([C@H](C)O)[C@@H](N(C)C(=O)Nc3ccc(F)cc3)C[C@@H]42)cc1 | -4 | 2 | 8 | -8 | 29 | -1 | .
Cc1noc(C)c1NC(=O)Nc1ccc2c(c1)C(=O)N(C)[C@H]1CC[C@H](CC(=O)NCc3ccc(Cl)cc3)O[C@@H]1CO2 | . | . | -2 | . | . | 8 | .
Cn1cc(C(=O)c2ccc(Cl)cc2Cl)cc1C(=O)N/N=C(\N)COc1ccc(F)cc1 | 37 | -1 | 12 | 4 | -41 | -1 | .
O=C(NCC1CCN(C(=O)C(=O)c2cccs2)CC1)c1ccc2c(c1)CCO2 | . | . | 6 | . | . | 4 | .
Cc1[nH]n(-c2ccccc2)c(=O)c1N=Nc1nccs1 | 9 | 18 | -2 | 32* | 9 | -1 | 27
CCCS(=O)(=O)NCc1ccc2c(c1)cc(C)n2C | 10 | 5 | -5 | 34* | . | 7 | 10
SMILES | Cardio protect | DAGLB inh | DDE Tn7 FP inh | MT1-MMP act inh | TAG inh | Tn6 DDE FP | MT1-MMP conf
COc1ccc(C)cc1N=Nc1ccc(O)c2ncccc12 | 25 | 28 | -2 | 31* | . | 1 | 34
CCOC(=O)N1CCN(C(=O)C[C@H]2C[C@@]3(C(=O)OC)C(=C[C@H](COCc4ccccc4)O[C@@H]3C)N(Cc3cccc4ccccc34)C2=O)CC1 | . | . | 4 | . | . | 2 | .
O=C(OCC(=O)N1CCN(S(=O)(=O)c2ccc(Cl)cc2)CC1)C1CCC1 | 6 | 2 | 4 | 1 | 11 | -2 | .
C[C@H](CO)N1C[C@H](C)[C@@H](CN(C)S(=O)(=O)c2ccc(F)cc2)Oc2ccc(NC(=O)CCN3CCOCC3)cc2C1=O | 4 | 1 | 0 | 32* | -5 | 5 | -1
CC1CCN(C(=O)c2ccc3c(c2NCCO)C(=O)c2ccccc2C3=O)CC1 | 29 | 32 | -10 | 31* | 118* | 1 | 28
CCN1C(=O)/C(=C2\C=Cc3ccccc3N2CC)SC1=S | -9 | 10 | -4 | 99* | . | -2 | 43
CCN(CC)C(=O)CC[C@H]1CC[C@]2(CCCN(c3ccccc3)C2)O1 | . | . | -4 | . | . | -3 | .
C=CCC[C@H](Cc1ccc(F)cc1)C(=O)OC[C@@H](NC(=O)[C@@H](CC=C)CC(=O)N[C@@H](CO)Cc1ccccc1)C(C)(C)C | 2 | -7 | -9 | -18 | 33 | -6 | .
Cc1c(C(=O)OCC(=O)NCC2CCCO2)oc2ccccc12 (centres undefined) | 1 | -1 | 4 | 33* | -14 | 4 | 3
O=C(Cn1[nH]c(=O)c2ccccc2c1=O)OCC(=O)c1ccc(Br)cc1 | 10 | -1 | -3 | -2 | -2 | -3 | .
O=C(Nc1ccc2c(c1)OCO2)N1CCC(c2nc3ccc(Cl)cc3[nH]2)CC1 | . | . | -4 | . | . | -5 | .
COC(=O)c1noc(-c2ccc(OC)cc2)n1 | -2 | -6 | -4 | 2 | 8 | 4 | .
Nc1nc(Nc2cccc(F)c2)nc2ccccc12 | -27 | -1 | 0 | 35* | -35 | -8 | 25
NNC(=O)c1oc2nc(-c3ccco3)cc(-c3ccco3)c2c1N | 33 | . | -1 | -95 | -16 | -11 | .
Cc1ccc(C)c(Nc2nc(N)c3ccccc3n2)c1 | -18 | 0 | 4 | 31* | -10 | 3 | 19
CN(C)CCNc1ncnc2c1sc1nc(N3CCCC3)c3c(c12)CC(C)(C)OC3 | -6 | 1 | 7 | 8 | 29 | 0 | .
CNc1ccccc1C(C)(C)c1cc(-c2cccc(OC)c2)no1 | -16 | . | 0 | 47* | . | 3 | 54*
CN(C)/C=C/c1oc2ccc(O)cc2c1[N+](=O)[O-] | -8 | 23 | 1 | 58* | -10 | -15 | 51*
Cc1ccc(N2CCN(/N=C\c3cccnc3)CC2)cc1 | . | . | -6 | . | . | -2 | .
COc1ccccc1NC(=S)NCc1ccc2c(c1)cc(C)n2C | -2 | 6 | -1 | 41* | 12 | 2 | 4
Cc1ccccc1C1=C/C(=C(\SS/C(C(=O)c2ccc(OCC(=O)O)c(Cl)c2Cl)=C2\C=C(c3ccccc3C)SS2)C(=O)c2ccc(OCC(=O)O)c(Cl)c2Cl)SS1 | 0 | 7 | -2 | 34* | 17 | -1 | 41
